Drawing on ChEMBL document CHEMBL1123096, “Alpha-adrenoreceptor reagents. 3. Synthesis of some 2-substituted 1,4-benzodioxans as selective presynaptic alpha 2-adrenoreceptor antagonists” (J Med Chem, 1985), this text covers potency relative to idazoxan, Ratio and Postsynaptic antagonist for 25 molecules.

Each structure is given as a SMILES string. Where only a bound is given, the exact number is not on record here.

Experiment [1] deals with Adrenergic receptor alpha-2 (Rattus norvegicus) (UniProt P22086+P19328+P22909). Description: Presynaptic antagonist activity towards alpha-2 adrenergic receptor. The class given is functional. Put shortly:
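Vas deferens from rat or mouse; the mouse tissue was in Mg-free Krebs at 30 °C under 0.5 g tension, stimulated at 0.1 Hz, 3 ms, 100–140 V, giving a twitch of about 100 mg. […] Standard curves were run before and after the test curve.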

In experiment [2] the target is Adrenergic receptor alpha (Rattus norvegicus) (UniProt P15823+P23944+P43140+P22086+P19328+P22909). The experiment in a line: Selectivity as ratio […] against alpha-2 receptor to that of alpha-1 receptor. The format is protein assay.
The target of experiment [3] is Adrenergic receptor alpha-1 (Rattus norvegicus) (UniProt P15823+P23944+P43140). The experiment in a line: post-synaptic antagonist activity towards alpha-1 adrenergic receptor was determined. Concentration giving a dose response to phenylephrine (idazoxan=1) was reported. The format is functional. Put shortly: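 Rat anococcygeus, postsynaptic α1 antagonism. At least five phenylephrine concentration–response curves were run alone, then at least four with the antagonist present.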
Chain of Adrenergic receptor alpha-1 (Rattus norvegicus) (P15823 whole entry, looked up): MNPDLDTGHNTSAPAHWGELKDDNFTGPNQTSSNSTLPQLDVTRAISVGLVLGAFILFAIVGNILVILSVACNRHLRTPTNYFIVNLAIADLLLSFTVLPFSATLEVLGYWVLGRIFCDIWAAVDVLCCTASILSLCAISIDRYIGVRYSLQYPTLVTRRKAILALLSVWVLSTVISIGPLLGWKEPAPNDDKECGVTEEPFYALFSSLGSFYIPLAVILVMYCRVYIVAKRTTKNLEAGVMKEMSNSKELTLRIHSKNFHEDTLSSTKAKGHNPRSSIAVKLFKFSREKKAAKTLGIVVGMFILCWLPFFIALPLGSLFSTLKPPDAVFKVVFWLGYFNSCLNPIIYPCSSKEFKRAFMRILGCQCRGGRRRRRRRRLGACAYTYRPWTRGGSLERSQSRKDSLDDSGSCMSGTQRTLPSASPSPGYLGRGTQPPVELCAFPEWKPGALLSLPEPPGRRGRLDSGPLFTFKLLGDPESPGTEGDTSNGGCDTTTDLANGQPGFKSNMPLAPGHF
Chain of Adrenergic receptor alpha-1 (Rattus norvegicus) (P23944 whole entry, looked up): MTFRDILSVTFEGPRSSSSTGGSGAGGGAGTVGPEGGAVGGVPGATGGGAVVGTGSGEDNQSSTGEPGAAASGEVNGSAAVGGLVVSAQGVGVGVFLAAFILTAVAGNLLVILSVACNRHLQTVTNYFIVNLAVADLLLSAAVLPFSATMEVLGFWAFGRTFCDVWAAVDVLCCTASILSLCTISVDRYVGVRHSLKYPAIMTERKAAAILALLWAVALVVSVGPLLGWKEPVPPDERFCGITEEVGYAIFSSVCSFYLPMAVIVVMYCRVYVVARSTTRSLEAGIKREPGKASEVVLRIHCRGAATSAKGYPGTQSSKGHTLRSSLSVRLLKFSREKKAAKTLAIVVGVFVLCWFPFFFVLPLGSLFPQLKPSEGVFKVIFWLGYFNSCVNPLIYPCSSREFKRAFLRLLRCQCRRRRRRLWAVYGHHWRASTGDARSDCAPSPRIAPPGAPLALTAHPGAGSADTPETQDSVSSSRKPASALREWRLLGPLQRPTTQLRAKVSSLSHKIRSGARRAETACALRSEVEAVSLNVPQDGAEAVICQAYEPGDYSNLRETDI
Chain of Adrenergic receptor alpha-1 (Rattus norvegicus) (P43140 whole entry, looked up): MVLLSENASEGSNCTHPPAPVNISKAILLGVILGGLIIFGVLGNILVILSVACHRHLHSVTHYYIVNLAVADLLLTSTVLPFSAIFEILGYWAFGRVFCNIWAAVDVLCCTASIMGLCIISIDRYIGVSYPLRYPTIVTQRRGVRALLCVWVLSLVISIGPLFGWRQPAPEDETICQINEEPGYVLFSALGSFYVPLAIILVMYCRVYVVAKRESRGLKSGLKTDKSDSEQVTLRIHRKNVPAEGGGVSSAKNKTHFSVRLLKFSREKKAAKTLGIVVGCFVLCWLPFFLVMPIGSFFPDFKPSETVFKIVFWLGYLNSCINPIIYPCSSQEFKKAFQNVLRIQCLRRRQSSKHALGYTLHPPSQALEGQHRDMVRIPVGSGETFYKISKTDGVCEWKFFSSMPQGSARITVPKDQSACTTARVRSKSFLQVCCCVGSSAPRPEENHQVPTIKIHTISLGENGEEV

Chain of Adrenergic receptor alpha-2 (Rattus norvegicus) (P19328 whole entry, looked up): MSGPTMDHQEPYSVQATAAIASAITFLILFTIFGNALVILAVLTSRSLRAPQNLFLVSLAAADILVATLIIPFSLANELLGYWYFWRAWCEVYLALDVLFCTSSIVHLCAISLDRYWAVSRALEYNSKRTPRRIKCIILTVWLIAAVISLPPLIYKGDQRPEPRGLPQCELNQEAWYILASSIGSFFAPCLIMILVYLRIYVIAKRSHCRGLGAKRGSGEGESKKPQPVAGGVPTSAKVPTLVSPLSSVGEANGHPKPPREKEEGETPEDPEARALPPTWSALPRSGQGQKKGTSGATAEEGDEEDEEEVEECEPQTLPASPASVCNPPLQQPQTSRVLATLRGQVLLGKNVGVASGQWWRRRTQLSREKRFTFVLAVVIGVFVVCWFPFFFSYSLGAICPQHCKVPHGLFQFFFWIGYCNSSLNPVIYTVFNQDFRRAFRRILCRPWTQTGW
Chain of Adrenergic receptor alpha-2 (Rattus norvegicus) (P22086 whole entry, looked up): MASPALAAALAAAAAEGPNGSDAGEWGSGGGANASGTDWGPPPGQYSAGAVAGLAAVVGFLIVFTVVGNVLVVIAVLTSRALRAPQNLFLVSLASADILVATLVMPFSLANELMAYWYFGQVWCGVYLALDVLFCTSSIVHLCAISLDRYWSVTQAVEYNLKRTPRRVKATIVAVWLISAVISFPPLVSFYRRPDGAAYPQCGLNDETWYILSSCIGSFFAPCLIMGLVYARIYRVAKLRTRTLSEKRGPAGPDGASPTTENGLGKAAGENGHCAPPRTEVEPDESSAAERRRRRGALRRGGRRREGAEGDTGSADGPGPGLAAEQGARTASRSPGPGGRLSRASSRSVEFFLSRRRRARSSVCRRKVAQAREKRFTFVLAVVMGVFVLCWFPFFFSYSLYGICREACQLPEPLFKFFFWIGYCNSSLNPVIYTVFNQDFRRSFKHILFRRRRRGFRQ
Chain of Adrenergic receptor alpha-2 (Rattus norvegicus) (P22909 whole entry, looked up): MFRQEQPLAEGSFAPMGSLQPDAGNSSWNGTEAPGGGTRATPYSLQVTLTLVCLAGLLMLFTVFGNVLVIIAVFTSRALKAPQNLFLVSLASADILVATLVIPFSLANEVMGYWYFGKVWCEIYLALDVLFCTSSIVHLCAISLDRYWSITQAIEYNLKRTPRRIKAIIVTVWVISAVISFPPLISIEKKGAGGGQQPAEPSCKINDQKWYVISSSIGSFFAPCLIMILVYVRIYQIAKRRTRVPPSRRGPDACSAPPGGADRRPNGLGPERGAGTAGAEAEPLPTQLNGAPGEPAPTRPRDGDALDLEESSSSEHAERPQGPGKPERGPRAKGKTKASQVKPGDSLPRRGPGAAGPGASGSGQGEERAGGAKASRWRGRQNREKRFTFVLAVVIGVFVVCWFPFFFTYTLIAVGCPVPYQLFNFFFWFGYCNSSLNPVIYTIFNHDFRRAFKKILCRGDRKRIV

The molecule `C=CC1(C2=NCCN2)COc2ccccc2O1` (centres undefined) yielded a potency relative to idazoxan in experiment [1] of 1. In addition, the Ratio in experiment [2] was found to be 3.3. Also, in experiment [3], the Postsynaptic antagonist came out at 0.3.
As for `Cc1cccc(OC2(C3=NCCN3)COc3ccccc3O2)c1` (centres undefined), the potency relative to idazoxan in experiment [1] was 0.35. Also, the Ratio in experiment [2] was found to be 1.75. The Postsynaptic antagonist in experiment [3] amounted to 0.2.
For `C#CCOC1(C2=NCCN2)COc2ccccc2O1` (centres undefined) the same measures were 1.2, 0.57 and 2.1.
The like results for `OCCOC1(C2=NCCN2)COc2ccccc2O1` (centres undefined) were, in that order, 1.4, 1.4 and 1.
As for `Clc1ccc(COC2(C3=NCCN3)COc3ccccc3O2)cc1` (centres undefined), in experiment [1], the potency relative to idazoxan came out at 1. For the same molecule, the Ratio in experiment [2] was found to be 0.4. This molecule gave a Postsynaptic antagonist in experiment [3] of 2.46.
Regarding `CCCCCCCC1(C2=NCCN2)COc2ccccc2O1` (centres undefined), the potency relative to idazoxan in experiment [1] was found to be 0.9. In experiment [2], the Ratio is 0.85. For the same molecule, the Postsynaptic antagonist in experiment [3] came to 1.1.
For `CC1Oc2ccccc2OC1C1=NCCN1` (centres undefined) the same measures were 0.002, 0.087 and 0.023.
For `OCCCCOC1(C2=NCCN2)COc2ccccc2O1` (centres undefined) the same measures were 0.24, 0.24 and 1.
The like results for `COc1cc2c(cc1OC)OC(OC)(C1=NCCN1)CO2` (centres undefined) were, in that order, 0.006, 0.1 and 0.05.
As to `COC1(C2=NC(C)CN2)COc2ccccc2O1` (centres undefined), the potency relative to idazoxan in experiment [1] is 0.09. In addition, the Ratio in experiment [2] was determined as 0.09. This molecule also showed a Postsynaptic antagonist in experiment [3] of 1.
As to `Clc1ccccc1COC1(C2=NCCN2)COc2ccccc2O1` (centres undefined), the potency relative to idazoxan in experiment [1] turned out to be 0.36. In experiment [2], the Ratio was found to be 0.36. This molecule registered a Postsynaptic antagonist in experiment [3] of 1.
On to `C1=C(C2(C3=NCCN3)COc3ccccc3O2)CCCC1` (centres undefined), for which, in experiment [1], the potency relative to idazoxan was determined as 0.026. For the same molecule, the Ratio in experiment [2] was 0.035. Also, in experiment [3], the Postsynaptic antagonist is 0.75.
The like results for `CCCCC1(C2=NCCN2)COc2ccccc2O1` (centres undefined) were, in that order, 1.5, 0.68 and 2.2.
The like results for `c1ccc2c(c1)OCC(C1=NCCN1)(C1CCCC1)O2` (centres undefined) were, in that order, 0.015, 0.04 and 0.4.
For `c1ccc(CCOC2(C3=NCCN3)COc3ccccc3O2)cc1` (centres undefined) the same measures were 1, 0.14 and 8.8.
Molecule `C1=C(C2(C3=NCCN3)COc3ccccc3O2)CCC1` (centres undefined) registered a potency relative to idazoxan in experiment [1] of 0.15. In addition, the Ratio in experiment [2] was 1.7. Further, in experiment [3], the Postsynaptic antagonist is 0.09.
The molecule `COCCOC1(C2=NCCN2)COc2ccccc2O1` (centres undefined) yielded a potency relative to idazoxan in experiment [1] of 0.2. In experiment [2], the Ratio turned out to be 0.2. Besides, the Postsynaptic antagonist in experiment [3] stood at 1.
For the molecule `c1ccc(C2(C3=NCCN3)COc3ccccc3O2)cc1` (centres undefined), the potency relative to idazoxan in experiment [1] was 0.04. Moreover, the Ratio in experiment [2] was 1.6. In experiment [3], this molecule gave a Postsynaptic antagonist of 0.026.
For `COc1ccc(COC2(C3=NCCN3)COc3ccccc3O2)cc1` (centres undefined) the same measures were 0.6, 0.13 and 4.8.
For `c1ccc2c(c1)OCC(OC1CCCC1)(C1=NCCN1)O2` (centres undefined) the same measures were 0.16, 0.16 and 1.
For `c1ccc(OC2(C3=NCCN3)COc3ccccc3O2)cc1` (centres undefined) the same measures were 0.023, 0.023 and 1.
In the case of `CC(C)C1(C2=NCCN2)COc2ccccc2O1` (centres undefined), in experiment [1], the potency relative to idazoxan amounted to 0.024. Also, in experiment [3], the Postsynaptic antagonist is < 0.006.
For `COc1ccccc1COC1(C2=NCCN2)COc2ccccc2O1` (centres undefined), the potency relative to idazoxan in experiment [1] turned out to be 1.7. In addition, the Ratio in experiment [2] worked out at 0.75. Moreover, in experiment [3], the Postsynaptic antagonist was determined as 2.3.
As for `COc1ccc(OC2(C3=NCCN3)COc3ccccc3O2)cc1` (centres undefined), the potency relative to idazoxan in experiment [1] was determined as 0.34. Also, the Ratio in experiment [2] is 0.17. For the same molecule, the Postsynaptic antagonist in experiment [3] turned out to be 2.
With `CCCCCOC1(C2=NCCN2)COc2ccccc2O1` (centres undefined), the potency relative to idazoxan in experiment [1] came to 0.72. The Ratio in experiment [2] was 1.2. In experiment [3], the Postsynaptic antagonist amounted to 0.6.
